Here are results for 2 compounds from ChEMBL document CHEMBL3351593, “Potent nonimmunosuppressive cyclophilin inhibitors with improved pharmaceutical properties and decreased transporter inhibition” (J Med Chem, 2014).

A short description of data set [1]: AUC in dog plasma at 1 mg/kg, po after 72 hrs. Type of data set: ADME, organism-based, Canis lupus familiaris. Also noted: time < 72 hr, dose 1 mg/kg, route oral. In short, it runs like this: (§1)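 Oral dosing as a solution in MEPC: rat 25 mg/kg, dog 1 mg/kg. Blood and plasma collected separately over 0−72 h and AUC computed for each matrix.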
In another data set the target is Bile salt export pump (Homo sapiens, UniProt O95342). Put plainly: Inhibition of BSEP (unknown origin) expressed in HEK293 cells using [3H]taurocholic acid substrate. It counts as ADME, cell-based. In short, it runs like this:
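BSEP activity in HEK293 cells, measured with [3H]taurocholic acid uptake as substrate; IC50 reported.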

Data set [2] in a line: Kinetic solubility of the compound in pH 7.0 water. Particulars: read-out: Kinetic_solubility. It counts as physicochemical.
Data set [3] concerns the target T1, Broad substrate specificity ATP-binding cassette transporter ABCG2 (Homo sapiens, UniProt Q9UNQ0).
T1 sequence (Q9UNQ0 whole entry): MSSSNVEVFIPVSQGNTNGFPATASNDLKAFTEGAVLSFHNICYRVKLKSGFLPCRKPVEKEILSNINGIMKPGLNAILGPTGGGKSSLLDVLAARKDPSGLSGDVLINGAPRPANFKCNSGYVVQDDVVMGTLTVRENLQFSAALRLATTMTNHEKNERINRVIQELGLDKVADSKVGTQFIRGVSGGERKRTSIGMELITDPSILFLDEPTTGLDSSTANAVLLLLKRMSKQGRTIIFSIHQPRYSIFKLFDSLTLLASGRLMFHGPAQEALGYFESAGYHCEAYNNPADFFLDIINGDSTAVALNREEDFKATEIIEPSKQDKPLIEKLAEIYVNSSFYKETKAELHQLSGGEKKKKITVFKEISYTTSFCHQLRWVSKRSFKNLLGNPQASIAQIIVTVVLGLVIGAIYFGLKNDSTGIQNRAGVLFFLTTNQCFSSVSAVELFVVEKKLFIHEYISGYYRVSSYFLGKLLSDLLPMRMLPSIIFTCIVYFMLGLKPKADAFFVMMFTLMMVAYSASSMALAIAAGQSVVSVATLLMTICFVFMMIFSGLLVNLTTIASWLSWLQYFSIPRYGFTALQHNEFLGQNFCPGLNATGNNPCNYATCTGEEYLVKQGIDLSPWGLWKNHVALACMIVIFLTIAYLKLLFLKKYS
Put plainly: Inhibition of BCRP (unknown origin) expressed in T8 cells using Bodipy FL-prazosin substrate. It counts as ADME, cell-based. In short, it runs like this:
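BCRP activity in T8 cells, measured with Bodipy FL-prazosin as substrate; IC50 reported.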

Data set [4] concerns the target Peptidyl-prolyl cis-trans isomerase F, mitochondrial (Homo sapiens, UniProt P30405). The data set can be described thus: Binding affinity to human cyclophilin F by surface plasmon resonance method. The method, boiled down: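 Surface plasmon resonance with biotinylated cyclophilin protein, single-cycle kinetics. Running buffer 10 mM HEPES pH 7.4, 150 mM NaCl, 0.05% P20, 3% DMSO, with inhibitor present. Compound injected at several concentrations, 1 min contact each at 50 μL/min, then 10 min final dissociation. kon, koff and KD obtained from a 1:1 binding model fit.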
(SPR reads the build-up and loss of mass on a sensor chip optically.)

Data set [5] concerns the target Peptidyl-prolyl cis-trans isomerase B (Homo sapiens, UniProt P23284). Put plainly: Binding affinity to human cyclophilin B by surface plasmon resonance method. The method, boiled down: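 Biotinylated cyclophilin proteins examined by single-cycle kinetics SPR. Running buffer 10 mM HEPES pH 7.4, 150 mM NaCl, 0.05% P20, 3% DMSO, with inhibitor. Each concentration injected for 1 min at 50 μL/min, then 10 min dissociation. kon, koff and KD obtained from a 1:1 binding fit.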

Data set [6] addresses T2, Solute carrier organic anion transporter family member 1B3 (Homo sapiens, UniProt Q9NPD5).
T2 sequence (Q9NPD5 whole entry): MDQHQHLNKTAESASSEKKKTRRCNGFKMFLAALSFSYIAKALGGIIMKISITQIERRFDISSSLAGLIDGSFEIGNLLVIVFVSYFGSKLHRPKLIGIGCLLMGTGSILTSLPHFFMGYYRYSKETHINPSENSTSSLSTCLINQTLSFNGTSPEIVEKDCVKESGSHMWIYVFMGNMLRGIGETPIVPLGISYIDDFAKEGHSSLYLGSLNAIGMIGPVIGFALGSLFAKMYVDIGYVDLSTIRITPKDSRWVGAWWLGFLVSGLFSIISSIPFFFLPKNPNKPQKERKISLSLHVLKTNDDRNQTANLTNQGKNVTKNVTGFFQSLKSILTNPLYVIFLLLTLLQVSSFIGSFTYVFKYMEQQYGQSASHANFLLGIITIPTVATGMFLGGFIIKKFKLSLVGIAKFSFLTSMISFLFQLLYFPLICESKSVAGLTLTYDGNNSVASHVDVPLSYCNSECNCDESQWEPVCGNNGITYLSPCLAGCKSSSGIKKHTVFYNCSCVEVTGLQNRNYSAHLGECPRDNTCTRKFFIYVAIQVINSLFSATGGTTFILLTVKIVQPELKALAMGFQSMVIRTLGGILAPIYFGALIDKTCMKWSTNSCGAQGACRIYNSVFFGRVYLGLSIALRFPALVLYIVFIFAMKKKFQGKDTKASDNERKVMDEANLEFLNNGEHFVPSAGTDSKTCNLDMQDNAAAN
The data set can be described thus: Inhibition of OATP1B3 (unknown origin) expressed in HEK293 cells using [3H]estradiol-17beta-glucuronide substrate. Type of data set: ADME, cell-based. The method, boiled down: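 Recombinant OATP1B1 or OATP1B3 expressed in HEK293 cells, with [3H]estradiol-17β-glucuronide as substrate; IC50 determined.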

Data set [7] has as its target Peptidyl-prolyl cis-trans isomerase A (Homo sapiens, UniProt P62937). Put plainly: Binding affinity to human cyclophilin A by surface plasmon resonance method.
In the next data set the test system is Hepatitis C virus. The data set can be described thus: Antiviral activity against HCV subtype 1b in human Huh7.5 cells expressing subgenomic HCV replicons and coexpressing luciferase reporter gene. It counts as functional, cell-based, Hepacivirus hominis. The note with it: genotype 1b, Huh-7. In short, it runs like this:
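Stable Huh7.5 lines carrying genotype 1a or 1b subgenomic replicons with luciferase reporter, made by RNA electroporation and G418 selection. Assay run in phenol red-free DMEM without G418, sixteen half-log compound dilutions, in triplicate. Luciferase signal read after 72 h relative to DMSO controls, giving EC50.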

Data set [8] is described as follows: AUC in rat blood at 25 mg/kg, po after 72 hrs. Type of data set: ADME, organism-based. Also noted: time < 72 hr, dose 25 mg/kg, route oral. The note with it: whole blood. The method, boiled down:
as §1

The target of data set [9] is ATP-binding cassette sub-family C member 2 (Homo sapiens, UniProt Q92887). The data set can be described thus: Inhibition of human MRP2 expressed in Sf9 cells inside out vesicles using CDCF substrate. The method, boiled down:
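Inside-out vesicles from baculovirus-infected Sf9 cells expressing hMRP2, with CDCF as probe. ATP-dependent uptake taken as uptake with ATP minus uptake with AMP. Remaining activity calculated as uptake with inhibitor divided by uptake without, and the inhibition value derived from that.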

Data set [10] addresses ATP-dependent translocase ABCB1 (Homo sapiens, UniProt P08183). The data set can be described thus: Inhibition of MDR1 (unknown origin) expressed in MDA T0.3 cells using rhodamine 123 substrate. Type of data set: ADME, cell-based. The method, boiled down: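 MDR1 activity in MDA T0.3 cells, measured with rhodamine 123 as substrate; IC50 reported.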
Data set [11] is described as follows: AUC in dog blood at 1 mg/kg, po after 72 hrs. The arrangement: time < 72 hr, dose 1 mg/kg, route oral. Type of data set: ADME, organism-based, Canis lupus familiaris. The note with it: whole blood. The method, boiled down: as §1
A short description of data set [12]: AUC in rat plasma at 25 mg/kg, po after 72 hrs. Type of data set: ADME, organism-based. The arrangement: time < 72 hr, dose 25 mg/kg, route oral. In short, it runs like this: as §1

pEC50, pIC50, pKd, pKi: −log10 of the molar value. Values after ≈ are worked out from the molar mass of the structure shown.

Broadly, the AUC is the area under the concentration-time curve, a measure of exposure. Read a low AUC as less exposure. The pIC50 is the IC50 on a negative log10 scale, so that one unit is a factor of ten. One may read the pKd as the Kd on a negative log10 scale, so that one unit is a factor of ten. A higher pKd goes with a low Kd. The term pEC50 denotes the EC50 on a negative log10 scale, so that one unit is a factor of ten. Read a low pEC50 as a large EC50. A word on the pKi: it is the Ki on a negative log10 scale, so that one unit is a factor of ten. Lower therefore signals a high Ki.

Bile salt export pump, sequence (O95342 whole entry): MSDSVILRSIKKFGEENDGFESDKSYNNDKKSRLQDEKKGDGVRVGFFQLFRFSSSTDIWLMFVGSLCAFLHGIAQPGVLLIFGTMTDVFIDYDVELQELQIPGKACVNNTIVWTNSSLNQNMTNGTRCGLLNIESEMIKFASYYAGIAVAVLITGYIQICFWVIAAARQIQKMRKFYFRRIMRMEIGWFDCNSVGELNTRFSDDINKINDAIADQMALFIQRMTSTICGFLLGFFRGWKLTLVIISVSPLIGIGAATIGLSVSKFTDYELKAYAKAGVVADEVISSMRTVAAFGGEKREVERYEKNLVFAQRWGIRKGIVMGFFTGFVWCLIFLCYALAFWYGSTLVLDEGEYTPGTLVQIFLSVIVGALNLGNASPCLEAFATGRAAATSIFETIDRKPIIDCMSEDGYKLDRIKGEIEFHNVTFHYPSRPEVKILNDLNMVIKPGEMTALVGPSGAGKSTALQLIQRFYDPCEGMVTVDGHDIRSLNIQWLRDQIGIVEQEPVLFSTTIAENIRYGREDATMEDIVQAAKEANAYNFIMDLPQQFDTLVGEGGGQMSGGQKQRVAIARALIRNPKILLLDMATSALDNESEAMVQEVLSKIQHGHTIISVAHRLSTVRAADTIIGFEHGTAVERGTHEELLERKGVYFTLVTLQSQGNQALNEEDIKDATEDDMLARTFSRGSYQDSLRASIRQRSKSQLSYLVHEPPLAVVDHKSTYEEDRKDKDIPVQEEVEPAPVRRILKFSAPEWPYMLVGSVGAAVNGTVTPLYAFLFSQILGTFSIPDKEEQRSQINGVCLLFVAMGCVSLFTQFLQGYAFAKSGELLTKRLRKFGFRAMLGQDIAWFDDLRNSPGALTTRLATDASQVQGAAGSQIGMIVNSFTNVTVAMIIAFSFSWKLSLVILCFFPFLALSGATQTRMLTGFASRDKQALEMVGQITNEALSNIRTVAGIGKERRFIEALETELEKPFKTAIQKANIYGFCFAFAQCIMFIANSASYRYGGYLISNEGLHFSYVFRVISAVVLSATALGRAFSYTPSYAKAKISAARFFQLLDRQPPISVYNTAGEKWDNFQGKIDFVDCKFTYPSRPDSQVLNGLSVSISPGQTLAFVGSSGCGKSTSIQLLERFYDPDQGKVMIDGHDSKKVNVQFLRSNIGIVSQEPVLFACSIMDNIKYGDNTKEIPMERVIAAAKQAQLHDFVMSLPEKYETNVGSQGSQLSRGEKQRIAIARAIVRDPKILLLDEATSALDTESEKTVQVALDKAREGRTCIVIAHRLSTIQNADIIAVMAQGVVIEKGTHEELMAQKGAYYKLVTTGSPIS
Peptidyl-prolyl cis-trans isomerase B, sequence (P23284 whole entry): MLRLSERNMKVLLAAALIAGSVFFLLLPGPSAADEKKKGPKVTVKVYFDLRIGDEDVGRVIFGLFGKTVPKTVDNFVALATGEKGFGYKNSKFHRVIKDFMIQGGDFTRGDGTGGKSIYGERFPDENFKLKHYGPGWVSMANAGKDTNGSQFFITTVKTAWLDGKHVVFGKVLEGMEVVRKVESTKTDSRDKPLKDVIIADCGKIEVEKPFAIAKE
Peptidyl-prolyl cis-trans isomerase F, mitochondrial, sequence (P30405 whole entry): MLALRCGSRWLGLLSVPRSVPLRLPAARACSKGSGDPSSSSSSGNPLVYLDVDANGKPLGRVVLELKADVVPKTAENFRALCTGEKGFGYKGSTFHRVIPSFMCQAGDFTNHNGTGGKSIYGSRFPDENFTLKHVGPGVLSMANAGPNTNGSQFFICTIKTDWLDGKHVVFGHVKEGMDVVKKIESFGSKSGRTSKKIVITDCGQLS
ATP-dependent translocase ABCB1, sequence (P08183 whole entry): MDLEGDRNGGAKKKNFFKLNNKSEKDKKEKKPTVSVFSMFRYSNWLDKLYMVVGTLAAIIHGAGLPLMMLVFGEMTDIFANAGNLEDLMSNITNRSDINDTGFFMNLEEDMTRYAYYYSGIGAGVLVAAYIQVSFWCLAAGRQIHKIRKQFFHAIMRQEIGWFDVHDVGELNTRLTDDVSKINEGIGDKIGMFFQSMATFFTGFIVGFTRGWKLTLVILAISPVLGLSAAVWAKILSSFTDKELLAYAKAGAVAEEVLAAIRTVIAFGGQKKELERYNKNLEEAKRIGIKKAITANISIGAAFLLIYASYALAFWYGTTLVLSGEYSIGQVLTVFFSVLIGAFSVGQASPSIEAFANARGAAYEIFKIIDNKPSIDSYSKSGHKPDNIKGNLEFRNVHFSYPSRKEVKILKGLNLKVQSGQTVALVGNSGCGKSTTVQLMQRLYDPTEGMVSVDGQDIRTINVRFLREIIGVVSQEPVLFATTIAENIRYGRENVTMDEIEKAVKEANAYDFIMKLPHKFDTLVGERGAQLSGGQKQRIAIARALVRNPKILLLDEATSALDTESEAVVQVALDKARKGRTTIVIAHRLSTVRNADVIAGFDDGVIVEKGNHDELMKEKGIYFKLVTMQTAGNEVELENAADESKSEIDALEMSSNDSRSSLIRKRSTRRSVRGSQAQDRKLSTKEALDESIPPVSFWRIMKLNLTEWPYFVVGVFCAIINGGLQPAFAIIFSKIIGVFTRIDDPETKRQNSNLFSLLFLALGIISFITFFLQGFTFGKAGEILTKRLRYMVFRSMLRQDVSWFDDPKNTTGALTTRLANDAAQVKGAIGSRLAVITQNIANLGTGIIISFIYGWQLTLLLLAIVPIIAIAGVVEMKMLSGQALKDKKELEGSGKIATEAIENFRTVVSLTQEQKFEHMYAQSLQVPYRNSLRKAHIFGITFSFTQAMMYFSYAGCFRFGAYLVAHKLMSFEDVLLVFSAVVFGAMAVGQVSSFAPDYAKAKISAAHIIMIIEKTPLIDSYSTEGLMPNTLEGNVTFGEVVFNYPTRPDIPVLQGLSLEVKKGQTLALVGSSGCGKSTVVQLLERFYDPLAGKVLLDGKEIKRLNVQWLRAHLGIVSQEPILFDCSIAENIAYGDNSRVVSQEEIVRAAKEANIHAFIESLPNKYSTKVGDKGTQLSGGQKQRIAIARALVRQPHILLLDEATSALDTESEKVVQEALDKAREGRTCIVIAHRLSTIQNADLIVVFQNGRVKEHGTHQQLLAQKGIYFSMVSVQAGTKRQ
Peptidyl-prolyl cis-trans isomerase A, sequence (P62937 whole entry): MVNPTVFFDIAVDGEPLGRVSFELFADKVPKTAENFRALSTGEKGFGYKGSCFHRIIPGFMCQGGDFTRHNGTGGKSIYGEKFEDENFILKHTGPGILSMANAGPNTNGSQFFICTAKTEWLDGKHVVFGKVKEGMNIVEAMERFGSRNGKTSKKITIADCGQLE
ATP-binding cassette sub-family C member 2, sequence (Q92887 whole entry): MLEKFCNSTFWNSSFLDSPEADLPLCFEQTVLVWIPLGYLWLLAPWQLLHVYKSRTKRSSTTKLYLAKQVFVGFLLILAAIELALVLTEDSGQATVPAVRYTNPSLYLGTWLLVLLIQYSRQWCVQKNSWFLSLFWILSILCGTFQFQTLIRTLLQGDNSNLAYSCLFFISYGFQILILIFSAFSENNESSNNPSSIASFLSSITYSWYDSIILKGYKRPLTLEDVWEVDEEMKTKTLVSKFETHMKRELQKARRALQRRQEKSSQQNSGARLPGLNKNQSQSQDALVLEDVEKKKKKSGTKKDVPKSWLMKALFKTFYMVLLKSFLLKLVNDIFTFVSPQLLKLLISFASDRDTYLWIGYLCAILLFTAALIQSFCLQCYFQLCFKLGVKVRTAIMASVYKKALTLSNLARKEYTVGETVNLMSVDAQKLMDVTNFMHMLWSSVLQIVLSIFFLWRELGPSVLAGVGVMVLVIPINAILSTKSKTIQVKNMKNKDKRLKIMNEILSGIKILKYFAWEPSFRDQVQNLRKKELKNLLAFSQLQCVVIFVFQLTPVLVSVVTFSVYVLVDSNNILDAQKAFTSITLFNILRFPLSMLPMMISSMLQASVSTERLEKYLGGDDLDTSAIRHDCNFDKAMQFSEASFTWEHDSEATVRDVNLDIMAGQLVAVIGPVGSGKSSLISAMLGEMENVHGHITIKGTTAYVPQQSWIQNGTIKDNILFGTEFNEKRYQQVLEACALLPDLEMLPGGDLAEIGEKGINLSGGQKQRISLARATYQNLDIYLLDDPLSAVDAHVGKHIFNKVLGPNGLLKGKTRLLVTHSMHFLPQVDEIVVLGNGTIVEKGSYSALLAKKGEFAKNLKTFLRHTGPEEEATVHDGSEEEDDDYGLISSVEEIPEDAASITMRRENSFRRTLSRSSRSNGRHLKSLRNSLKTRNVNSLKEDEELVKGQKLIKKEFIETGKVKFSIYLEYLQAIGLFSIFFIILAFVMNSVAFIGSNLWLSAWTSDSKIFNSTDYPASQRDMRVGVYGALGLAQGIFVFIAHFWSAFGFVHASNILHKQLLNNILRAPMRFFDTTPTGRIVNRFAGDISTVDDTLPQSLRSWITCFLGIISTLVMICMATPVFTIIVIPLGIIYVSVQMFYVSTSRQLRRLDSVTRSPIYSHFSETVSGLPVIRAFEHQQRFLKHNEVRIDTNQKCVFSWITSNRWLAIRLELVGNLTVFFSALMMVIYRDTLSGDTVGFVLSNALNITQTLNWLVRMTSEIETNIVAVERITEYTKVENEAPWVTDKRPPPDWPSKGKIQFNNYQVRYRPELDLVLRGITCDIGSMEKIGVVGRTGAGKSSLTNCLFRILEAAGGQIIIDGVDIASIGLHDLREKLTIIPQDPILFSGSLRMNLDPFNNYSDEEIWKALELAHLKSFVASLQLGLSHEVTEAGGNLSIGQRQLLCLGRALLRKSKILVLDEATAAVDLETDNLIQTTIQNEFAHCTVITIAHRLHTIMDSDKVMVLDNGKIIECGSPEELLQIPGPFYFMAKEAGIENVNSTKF

In the case of `C/C=C/C[C@@H](C)[C@@H](O)[C@H]1C(=O)N[C@@H](CC)C(=O)N(C)[C@H](C)C(=O)N(C)[C@@H]([C@@H](C)CN2CCN(CCOC)CC2)C(=O)N[C@@H](C(C)C)C(=O)N(C)[C@@H](CC(C)C)C(=O)N[C@@H](C)C(=O)N[C@H](C)C(=O)N(C)[C@@H](CC(C)C)C(=O)N(C)[C@@H](CC(C)C)C(=O)N(C)[C@@H](C(C)C)C(=O)N1C`, the AUC at 72 h in data set [1] was found to be 0.9 µM·h; in [8] it was 58.4 µM·h; in [11], 22.1 µM·h; in data set [12] it was 5.8 µM·h. Further, the pIC50 at Bile salt export pump was 5.80; in data set [3], below 4.60; in data set [6] it was 6.06; in data set [10], 5.20. Further, in [2], the solubility kinetic amounted to 1100 µg/mL (≈ 818 µM). Also, the pKd in data set [4] is 9.05; in [5] it was 8.92; in data set [7], 8.92. The compound also had a negative-log EC50 (pEC50) in the data set with Hepatitis C virus of 7.40. The pKi in [9] is 3.85.

Turning to `C/C=C/C[C@@H](C)[C@@H](O)[C@H]1C(=O)N[C@@H](CC)C(=O)N(C)[C@H](C)C(=O)N(CC)[C@@H](C(C)C)C(=O)N[C@@H](C(C)C)C(=O)N(C)[C@@H](CC(C)C)C(=O)N[C@@H](C)C(=O)N[C@H](C)C(=O)N(C)[C@@H](CC(C)C)C(=O)N(C)[C@@H](CC(C)C)C(=O)N(C)[C@@H](C(C)C)C(=O)N1C` [ALISPORIVIR], the AUC at 72 h in [1] was 0.4 µM·h; in [8] it was 22.1 µM·h; in data set [11] it was 2.19 µM·h; in data set [12], 2.3 µM·h. Further, the pIC50 is 6.96 on Bile salt export pump, 5.60 in data set [3], 6.66 in [6] and 6.23 in [10]. Also, the solubility kinetic in data set [2] is below 5 µg/mL. Besides, the figures for the negative-log Kd (pKd) in data set [4], in data set [5] and in data set [7] were 9.00, 9.00 and 8.66, respectively. Further, the negative-log EC50 (pEC50) in the data set with Hepatitis C virus is 7.34. In addition, the pKi in data set [9] is 4.74.
